Experimental data reported in PubChem BioAssay AID2292 (The Scripps Research Institute Molecular Screening Center, 2010).
This is one part of the list. The source made the active and inactive calls.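 Rule for the calls: active = mean inhibition across replicates above a set limit taken from the earlier primary screen (cut at about 28% in these data); inactive = the rest.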

Test system: Epstein-Barr virus nuclear antigen 1 (EBNA-1) DNA-binding domain, Human herpesvirus 4
Experiment: blockers of EBV EBNA-1 DNA binding – biochemical, fluorescence polarization, triplicate, confirmation (AID 2292);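 note: plate controls were EBNA-1 protein with DMSO for no effect and wells lacking EBNA-1 for full effect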
Details: Recombinant EBNA-1 DBD, Cy5-DNA fluorescence polarization; at 14.8 µM; stronger effect = higher value
How it was run: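 Timing: 30 min protein-DNA premix, then 1 h compound exposure, RT; material: E. coli-made EBNA-1 DBD, residues 448-610; replicates: each compound tested in triplicate; measured by: FP at Ex 620 nm / Em 688 nm; benchmarks: high control without EBNA-1, low control with EBNA-1 only; reagent: 10 nM Cy5 DNA hairpin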

inhibition, active:
N#Cc1ccc(N2Cc3ccccc3/C2=N/C(=O)Nc2ccc(Cl)cc2)cc1 67.7%
CCOc1ccc(C(=O)NC(=S)Nc2ccc(NC(=O)C(C)C)cc2)cc1[N+](=O)[O-] 55.5%
CCOc1cccc(NC(=O)Cn2nc(-c3ccc4c(c3)OCCO4)ccc2=O)c1 64.7%
Cc1ccc(C(=O)NNC(=O)c2cc3cc4ccccc4nc3s2)cc1 29.3%

inhibition, inactive:
N#Cc1nc(N)nc(N(c2ccccc2)c2ccccc2)n1 -5.35%
Cc1ccc(O)c(/C=N/NC(=O)COc2ccc3c(C)cc(=O)oc3c2)c1 -12.4%
COc1ccc(CCNC(=S)N2CCN(S(=O)(=O)c3ccc(F)cc3)CC2)cc1 3.15%
CCc1nccn1S(=O)(=O)c1cccc([N+](=O)[O-])c1 1.11%
COc1ccc(-c2ccc(Nc3ccc(S(=O)(=O)N4CCCC4)cc3)nn2)cc1OC -1.8%
Cc1[nH]n(C(N)=S)c(=O)c1N=Nc1ccc(Cl)cc1Cl -9.96%
O=C(CCCn1c(SCC(=O)c2ccc(F)cc2)nc2ccccc2c1=O)NCc1ccco1 16.5%
Nc1nnc(SCC(=O)Nc2ccc3nc(SCC(=O)Nc4ccccc4)sc3c2)s1 24.9%
CCOc1cccc(SCc2noc(C(=O)NC(C)C)c2C(=O)O)c1 -11.1%
Cc1cccc(NC(=O)Cn2c(=O)n(Cc3ccccc3)c(=O)c3c(C)c(C)sc32)c1 5.76%
COc1ccc(C)cc1NC(=O)NCc1ccccn1 -7.1%
